Laboratory results published in ChEMBL document CHEMBL1800027, “Imidazolopiperazines: hit to lead optimization of new antimalarial agents” (J Med Chem, 2011).

Experiments:
[1] = in vitro; conditions: human, Caco-2
[2] = Cytotoxicity against human HuH7 cells; assay type: cell-based; conditions: Huh-7 cells, read-out: TC50 (the source's name)
[3] = AUC (0 to infinity) in male BALB/c mouse at 5 mg/kg, iv by LC/MS/MS analysis; assay type: ADME, organism-based; set-up: time infinity, dose 5 mg/kg, route intravenous; conditions: plasma
Outline: (§1)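 Male Balb/c mice, n = 3 per group, dosed iv via lateral tail vein at 5 mg/kg and 2 mL/kg. Vehicle 2.5 mg/mL in 75% PEG300/25% DSW, filtered. Six serial retro-orbital blood samples up to 24 h, heparinized plasma. Plasma extracted with acetonitrile/methanol (3:1) plus internal standard for LC/MS/MS (positive ESI, MRM). Noncompartmental analysis.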

[4] = Clearance in male BALB/c mouse at 5 mg/kg, iv by LC/MS/MS analysis; assay type: ADME, organism-based; set-up: dose 5 mg/kg, route intravenous; conditions: in vivo
Outline: as §1

[5] = biological target: Cytochrome P450 2C19 (Homo sapiens, UniProt P33261); assay: Inhibition of CYP 2C19; assay type: ADME
Cytochrome P450 2C19, sequence (P33261 whole entry): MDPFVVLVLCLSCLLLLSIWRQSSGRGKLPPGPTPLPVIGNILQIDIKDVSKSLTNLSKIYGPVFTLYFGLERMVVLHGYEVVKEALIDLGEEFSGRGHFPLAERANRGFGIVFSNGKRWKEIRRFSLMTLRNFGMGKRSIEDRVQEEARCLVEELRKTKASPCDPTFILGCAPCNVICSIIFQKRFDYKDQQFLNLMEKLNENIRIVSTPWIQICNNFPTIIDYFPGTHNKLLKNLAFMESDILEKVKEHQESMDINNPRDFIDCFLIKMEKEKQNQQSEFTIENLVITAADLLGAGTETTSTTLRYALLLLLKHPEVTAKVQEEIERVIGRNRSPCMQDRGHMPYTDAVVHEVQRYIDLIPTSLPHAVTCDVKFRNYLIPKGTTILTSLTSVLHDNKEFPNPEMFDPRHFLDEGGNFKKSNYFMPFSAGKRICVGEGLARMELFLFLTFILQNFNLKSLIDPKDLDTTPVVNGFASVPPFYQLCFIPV

[6] = in vitro; conditions: human, Caco-2; remark: listed apart in the source
[7] = pampa
[8] = biological target: Cytochrome P450 2D6 (Homo sapiens, UniProt P10635); assay: Inhibition of CYP 2D6; assay type: ADME
Cytochrome P450 2D6, sequence (P10635 whole entry): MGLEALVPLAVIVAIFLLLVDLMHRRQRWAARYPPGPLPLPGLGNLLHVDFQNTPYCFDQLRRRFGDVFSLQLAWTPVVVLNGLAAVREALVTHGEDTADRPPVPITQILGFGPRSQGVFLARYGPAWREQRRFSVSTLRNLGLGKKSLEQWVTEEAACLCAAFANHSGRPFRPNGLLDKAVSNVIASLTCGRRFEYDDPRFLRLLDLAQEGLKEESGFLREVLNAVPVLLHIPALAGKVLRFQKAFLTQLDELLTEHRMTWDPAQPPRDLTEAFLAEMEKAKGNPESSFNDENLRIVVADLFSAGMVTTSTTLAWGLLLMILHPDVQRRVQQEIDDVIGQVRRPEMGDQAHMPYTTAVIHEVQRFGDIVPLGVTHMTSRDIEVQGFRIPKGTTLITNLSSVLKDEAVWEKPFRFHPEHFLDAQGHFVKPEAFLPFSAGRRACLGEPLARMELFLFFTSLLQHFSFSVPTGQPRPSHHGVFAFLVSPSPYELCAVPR

[9] = Cytotoxicity against human HeLa cells; assay type: cell-based; conditions: read-out: TC50 (the source's name)
[10] = Tmax in male BALB/c mouse at 20 mg/kg, po by LC/MS/MS analysis; assay type: ADME, organism-based; set-up: dose 20 mg/kg, route oral; conditions: in vivo
Outline: (§2)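 Male Balb/c mice, n = 3 per group, given 20 mg/kg orally at 8 mL/kg. Vehicle 2.5 mg/mL in 75% PEG300/25% DSW, filtered. Six serial retro-orbital blood samples up to 24 h, heparinized plasma. Plasma extracted with acetonitrile/methanol (3:1) plus internal standard; LC/MS/MS quantitation by positive ESI MRM. Noncompartmental analysis; values normalized to 30 mg/kg. F = (AUCpo·dose iv)/(AUCiv·dose po).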

[11] = Half-life in male BALB/c mouse at 5 mg/kg, iv by LC/MS/MS analysis; assay type: ADME, organism-based; set-up: dose 5 mg/kg, route intravenous; conditions: in vivo
Outline: as §1

[12] = Cytotoxicity against Cricetulus griseus CHO cells; assay type: cell-based; conditions: chinese hamster, read-out: TC50 (the source's name)
[13] = Cytotoxicity against human 293T cells; assay type: cell-based; conditions: HEK-293T cells, read-out: TC50 (the source's name)
[14] = tested on: Plasmodium berghei; assay: Antimalarial activity against GFP-tagged Plasmodium berghei ANKA infected in NMRI mouse assessed as reduction in parasitemia at 30 mg/kg, po QD administered 24 hrs post infection for 3 days measured on day 4 post infection; assay type: functional; set-up: scale not given: the % may be the effect or the level left
[15] = tested on: Mus musculus; assay: AUC (0 to infinity) in male BALB/c mouse at 20 mg/kg, po by LC/MS/MS analysis; assay type: ADME, organism-based, Plasma; set-up: time infinity, dose 20 mg/kg, route oral; conditions: in vivo
Outline: as §2

[16] = Oral bioavailability in male BALB/c mouse at 20 mg/kg by LC/MS/MS analysis; assay type: ADME, organism-based; conditions: in vivo
Outline: as §2

[17] = tested on: Plasmodium berghei; assay: Antimalarial activity against GFP-tagged Plasmodium berghei ANKA infected in NMRI mouse assessed as mouse survival at 30 mg/kg, po QD administered 24 hrs post infection for 3 days measured on day 30 post infection; assay type: functional
[18] = tested on: Plasmodium berghei; assay: Antimalarial activity against GFP-tagged Plasmodium berghei ANKA infected in NMRI mouse assessed as mouse survival at 30 mg/kg, po administered as single dose 24 hrs post infection measured 72 hrs post infection
[19] = Cytotoxicity against human Hep2 cells; assay type: cell-based; conditions: HEp-2 cells, read-out: TC50 (the source's name)
[20] = tested on: Rattus norvegicus; assay: Toxicity in rat assessed as adverse effect at 500 mg/kg; assay type: organism-based; set-up: dose 500 mg/kg; conditions: in vivo
[21] = tested on: Mus musculus; assay: Cmax in male BALB/c mouse at 20 mg/kg, po by LC/MS/MS analysis; assay type: ADME, organism-based; set-up: dose 20 mg/kg, route oral; conditions: in vivo
Outline: as §2

[22] = Cytotoxicity against mouse BAF3 cells; assay type: cell-based; conditions: read-out: TC50 (the source's name)
[23] = tested on: Plasmodium falciparum; assay: Antimalarial activity against Plasmodium falciparum 3D7 infected in human erythrocytes assessed as decrease in parasitemia after 72 hrs; assay type: functional, organism-based; conditions: 3D7, 72 h
[24] = tested on: Plasmodium falciparum; assay: Antimalarial activity against Plasmodium falciparum W2 infected in human erythrocytes assessed as decrease in parasitemia after 72 hrs; assay type: functional, organism-based; conditions: W2, 72 h
[25] = biological target: Cytochrome P450 3A4 (Homo sapiens, UniProt P08684); assay: Inhibition of CYP 3A4; assay type: ADME
Cytochrome P450 3A4, sequence (P08684 whole entry): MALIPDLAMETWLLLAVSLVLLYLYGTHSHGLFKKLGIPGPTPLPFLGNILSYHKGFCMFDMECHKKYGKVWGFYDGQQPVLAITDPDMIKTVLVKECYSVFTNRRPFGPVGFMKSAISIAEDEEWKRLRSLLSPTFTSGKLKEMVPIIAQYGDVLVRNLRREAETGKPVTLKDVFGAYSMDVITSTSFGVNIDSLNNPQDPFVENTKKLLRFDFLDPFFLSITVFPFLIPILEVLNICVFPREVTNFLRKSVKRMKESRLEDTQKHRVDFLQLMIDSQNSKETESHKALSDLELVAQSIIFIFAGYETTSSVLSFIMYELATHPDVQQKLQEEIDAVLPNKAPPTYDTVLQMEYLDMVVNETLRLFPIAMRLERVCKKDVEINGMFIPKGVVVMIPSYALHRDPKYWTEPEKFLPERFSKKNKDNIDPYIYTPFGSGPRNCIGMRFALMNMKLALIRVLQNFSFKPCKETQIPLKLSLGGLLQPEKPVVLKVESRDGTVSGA

[26] = biological target: T1, Cytochrome P450 1A2 (Homo sapiens, UniProt P05177); assay: Inhibition of CYP 1A2; assay type: ADME
T1 sequence (P05177 whole entry): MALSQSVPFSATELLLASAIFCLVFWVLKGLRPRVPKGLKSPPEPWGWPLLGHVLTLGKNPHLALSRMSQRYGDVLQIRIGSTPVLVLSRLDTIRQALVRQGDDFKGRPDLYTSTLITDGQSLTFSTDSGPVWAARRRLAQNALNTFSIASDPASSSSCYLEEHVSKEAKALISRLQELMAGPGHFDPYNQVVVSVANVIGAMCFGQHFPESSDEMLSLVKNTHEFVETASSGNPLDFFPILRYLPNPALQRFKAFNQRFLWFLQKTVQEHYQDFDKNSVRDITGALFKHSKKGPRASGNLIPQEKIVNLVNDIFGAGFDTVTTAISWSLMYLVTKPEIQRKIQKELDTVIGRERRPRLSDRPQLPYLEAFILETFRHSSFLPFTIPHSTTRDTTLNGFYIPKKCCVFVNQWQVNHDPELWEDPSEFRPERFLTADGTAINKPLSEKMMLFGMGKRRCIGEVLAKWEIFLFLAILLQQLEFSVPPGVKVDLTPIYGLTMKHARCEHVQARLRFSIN

[27] = Volume of distribution in male BALB/c mouse at 5 mg/kg, iv by LC/MS/MS analysis; assay type: ADME, organism-based; set-up: dose 5 mg/kg, route intravenous; conditions: in vivo
Outline: as §1

[28] = biological target: Cytochrome P450 2C9 (Homo sapiens, UniProt P11712); assay: Inhibition of CYP 2C9; assay type: ADME
Cytochrome P450 2C9, sequence (P11712 whole entry): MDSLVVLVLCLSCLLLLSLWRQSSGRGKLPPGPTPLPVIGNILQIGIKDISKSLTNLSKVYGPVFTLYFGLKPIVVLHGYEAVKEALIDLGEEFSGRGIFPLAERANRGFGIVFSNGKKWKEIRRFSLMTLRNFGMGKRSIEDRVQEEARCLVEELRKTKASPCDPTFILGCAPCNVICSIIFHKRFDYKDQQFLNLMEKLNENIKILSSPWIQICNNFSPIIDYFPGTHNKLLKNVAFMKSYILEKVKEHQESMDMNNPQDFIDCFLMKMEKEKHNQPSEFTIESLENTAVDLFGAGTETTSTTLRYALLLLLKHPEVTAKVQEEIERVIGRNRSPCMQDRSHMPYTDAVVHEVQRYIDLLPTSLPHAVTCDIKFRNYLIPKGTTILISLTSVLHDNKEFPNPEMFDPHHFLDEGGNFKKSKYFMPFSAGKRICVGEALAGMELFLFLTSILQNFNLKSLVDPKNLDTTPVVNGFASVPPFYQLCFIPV

[29] = Half life in male BALB/c mouse at 20 mg/kg, po by LC/MS/MS analysis; assay type: ADME, organism-based; set-up: dose 20 mg/kg, route oral; conditions: in vivo
Outline: as §2

[30] = Aqueous solubility of the compound at pH 6.8; assay type: physicochemical; conditions: buffer
[31] = Selectivity index, ratio TC50 for human HeLa cells to IC50 for Plasmodium falciparum; assay type: functional
[32] = Selectivity index, ratio TC50 for human HuH7 cells to IC50 for Plasmodium falciparum; assay type: functional, Huh-7
[33] = Cmax in po dosed mouse; assay type: ADME, organism-based; set-up: route oral; conditions: in vivo
[34] = biological target: Voltage-gated inwardly rectifying potassium channel KCNH2 (Homo sapiens, UniProt Q12809)
Voltage-gated inwardly rectifying potassium channel KCNH2, sequence (Q12809 whole entry): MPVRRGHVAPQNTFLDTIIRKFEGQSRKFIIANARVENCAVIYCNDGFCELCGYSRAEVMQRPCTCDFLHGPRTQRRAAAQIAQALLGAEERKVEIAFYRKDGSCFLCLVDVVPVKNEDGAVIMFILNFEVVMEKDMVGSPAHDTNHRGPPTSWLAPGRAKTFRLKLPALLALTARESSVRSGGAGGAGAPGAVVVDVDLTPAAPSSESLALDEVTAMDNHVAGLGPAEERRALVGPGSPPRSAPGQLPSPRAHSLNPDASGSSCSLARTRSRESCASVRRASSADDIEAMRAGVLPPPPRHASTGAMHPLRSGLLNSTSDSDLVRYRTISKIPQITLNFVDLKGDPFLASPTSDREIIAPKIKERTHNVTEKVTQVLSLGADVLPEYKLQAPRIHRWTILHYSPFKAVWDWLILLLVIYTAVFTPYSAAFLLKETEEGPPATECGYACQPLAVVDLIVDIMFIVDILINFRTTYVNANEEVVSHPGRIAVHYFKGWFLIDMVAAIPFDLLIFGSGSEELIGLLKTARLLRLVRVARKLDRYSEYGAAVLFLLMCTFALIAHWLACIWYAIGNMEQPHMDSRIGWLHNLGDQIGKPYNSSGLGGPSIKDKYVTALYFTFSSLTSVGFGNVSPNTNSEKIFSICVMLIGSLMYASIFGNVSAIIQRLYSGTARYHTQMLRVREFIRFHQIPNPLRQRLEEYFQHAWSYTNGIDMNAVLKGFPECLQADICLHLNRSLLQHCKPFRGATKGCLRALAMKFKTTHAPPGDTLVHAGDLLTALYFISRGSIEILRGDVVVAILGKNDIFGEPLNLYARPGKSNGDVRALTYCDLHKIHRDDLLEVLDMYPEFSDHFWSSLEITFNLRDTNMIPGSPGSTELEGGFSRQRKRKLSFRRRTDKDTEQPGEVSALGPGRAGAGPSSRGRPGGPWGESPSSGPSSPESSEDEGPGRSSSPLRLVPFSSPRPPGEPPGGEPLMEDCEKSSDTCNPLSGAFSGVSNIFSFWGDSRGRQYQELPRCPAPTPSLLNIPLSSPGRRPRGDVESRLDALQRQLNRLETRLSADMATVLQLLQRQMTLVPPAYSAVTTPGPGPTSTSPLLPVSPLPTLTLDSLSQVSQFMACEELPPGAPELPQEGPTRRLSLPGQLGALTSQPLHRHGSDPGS

[35] = Ratio of drug level in blood to plasma of male BALB/c mouse; assay type: ADME; conditions: blood and plasma
[36] = tested on: Salmonella typhimurium; assay: Genotoxicity in Salmonella Typhimurium by Ames test; assay type: toxicity, organism-based; conditions: salmonella enterica subsp. enterica serovar typhimurium
[37] = Selectivity index, ratio TC50 for CHO cells to IC50 for Plasmodium falciparum; assay type: functional
[38] = Genotoxicity in micronucleus assessed as arrest at cytokinesis stage by micronucleus assay
[39] = Selectivity index, ratio TC50 for human 293T cells to IC50 for Plasmodium falciparum; assay type: functional
[40] = in vitro; conditions: mouse, microsomes
[41] = Selectivity index, ratio TC50 for human Hep2 cells to IC50 for Plasmodium falciparum; assay type: functional, HEp-2
[42] = in vitro; conditions: rat, microsomes
[43] = tested on: Plasmodium berghei; assay: Antimalarial activity against GFP-tagged Plasmodium berghei ANKA infected in NMRI mouse assessed as reduction in parasitemia at 30 mg/kg, po administered as single dose 24 hrs post infection measured 72 hrs post infection; assay type: functional; set-up: scale not given: the % may be the effect or the level left
[44] = in vitro; conditions: human, microsomes
[45] = Selectivity index, ratio TC50 for mouse BAF3 cells to IC50 for Plasmodium falciparum; assay type: functional
[46] = Ratio of drug level in blood to plasma of female CD1 mouse; assay type: ADME; conditions: blood and plasma
[47] = tested on: Plasmodium berghei; assay: Antimalarial activity against GFP-tagged Plasmodium berghei ANKA infected in NMRI mouse assessed as mouse survival at 100 mg/kg, po administered as single dose 24 hrs post infection measured on day 30 post infection
[48] = in vivo; conditions: female, CD1, mouse, iv, 5 mg/kg
[49] = in vivo; conditions: female, CD1, mouse, po, 30 mg/kg
[50] = in vivo; conditions: female, CD1, mouse, iv, 5 mg/kg; remark: listed apart in the source
[51] = tested on: Mus musculus; assay: Oral bioavailability in female CD1 mouse at 30 mg/kg by LC/MS/MS analysis; conditions: mouse, in vivo
[52] = Tmax in female CD1 mouse at 30 mg/kg, po by LC/MS/MS analysis; conditions: in vivo
[53] = in vivo; conditions: female, CD1, mouse, plasma, iv, 5 mg/kg
[54] = in vivo; conditions: female, CD1, mouse, iv, 5 mg/kg; remark: listed apart in the source
[55] = in vivo; conditions: female, CD1, mouse, plasma, po, 30 mg/kg
[56] = Cmax in female CD1 mouse at 30 mg/kg, po by LC/MS/MS analysis; conditions: in vivo

CC(C)(N)C(=O)N1CCn2c(nc(-c3ccc(F)cc3)c2Nc2ccc(F)cc2)C1
Papp B→A [1]: 8.38 ×10⁻⁶ cm/s
CC50 [2]: > 12 µM
AUC(0-inf) [3]: 3.44 µM·h
clearance [4]: 60 mL/min/kg
IC50 [5]: > 8.9 µM
Papp A→B [6]: 3.05 ×10⁻⁶ cm/s
permeability [7]: 81%
IC50 [8]: > 8.9 µM
CC50 [9]: > 12 µM
Tmax [10]: 1.67 h
half-life [11]: 6.2 h
CC50 [12]: > 12 µM
CC50 [13]: > 12 µM
Activity [14]: 99.6%
AUC [15]: 17.894 µM·h
bioavailability [16]: 87%
Survival [17]: 14 days
Survival [18]: 7.7 days
CC50 [19]: > 12 µM
Activity [20]: Non-toxic
Cmax [21]: 1800 nM
CC50 [22]: > 12 µM
IC50 [23]: 0.02 µM
IC50 [24]: 0.025 µM
IC50 [25]: > 8.9 µM
IC50 [26]: > 8.9 µM
Vd [27]: 23.7 L/kg
IC50 [28]: > 8.9 µM
half-life [29]: 9 h

NCC(=O)N1CCn2c(nc(-c3ccccc3)c2Nc2ccc3c(c2)OCO3)C1
solubility [30]: > 175 µM
CC50 [2]: > 10 µM
IC50 [5]: > 10 µM
IC50 [8]: > 10 µM
Selectivity Index [31]: >20
Selectivity Index [32]: >20
Cmax [33]: 320 nM
IC50 [34]: 19 µM
IC50 [23]: 0.063 µM
IC50 [24]: 0.097 µM
IC50 [25]: > 10 µM
IC50 [26]: > 10 µM
IC50 [28]: > 10 µM

CC(C)(N)C(=O)N1CCn2c(nc(-c3ccc(F)cc3)c2Nc2ccc(F)c(F)c2)C1
Papp B→A [1]: 1.03 ×10⁻⁶ cm/s
CC50 [2]: > 12 µM
blood plasma ratio [35]: > 1
Activity [36]: Non-toxic
AUC(0-inf) [3]: 7 µM·h
clearance [4]: 27.7 mL/min/kg
IC50 [5]: > 8.9 µM
Papp A→B [6]: 0.14 ×10⁻⁶ cm/s
Selectivity Index [37]: >100
permeability [7]: 86%
IC50 [8]: > 8.9 µM
CC50 [9]: > 12 µM
Tmax [10]: 1.67 h
Activity [38]: Non-toxic
half-life [11]: 7.7 h
CC50 [12]: > 12 µM
CC50 [13]: > 12 µM
AUC [15]: 31.758 µM·h
Selectivity Index [39]: >100
bioavailability [16]: 76%
Survival [17]: 17.7 days
Survival [18]: 7.7 days
hepatic extraction ratio [40]: 0.17
Selectivity Index [41]: >100
Selectivity Index [31]: >100
hepatic extraction ratio [42]: 0.12
Activity [43]: 99.4%
Selectivity Index [32]: >100
hepatic extraction ratio [44]: 0.39
Selectivity Index [45]: >100
CC50 [19]: > 12 µM
IC50 [34]: 4.8 µM
blood plasma ratio [46]: > 1
Cmax [21]: 1940 nM
Survival [47]: 17 days
CC50 [22]: > 12 µM
IC50 [23]: 0.044 µM
IC50 [24]: 0.036 µM
IC50 [25]: > 8.9 µM
IC50 [26]: > 8.9 µM
Vd [27]: 14 L/kg
IC50 [28]: > 8.9 µM
half-life [29]: 7.7 h

CC(C)(N)C(=O)N1CCn2c(nc(-c3ccc(F)cc3)c2Nc2ccc(Cl)cc2)C1
half-life [48]: 8.7 h
half-life [49]: 37.6 h
Papp B→A [1]: 1.86 ×10⁻⁶ cm/s
clearance [50]: 65.2 mL/min/kg
F [51]: 158%
Papp A→B [6]: 1.46 ×10⁻⁶ cm/s
permeability [7]: 89%
Tmax [52]: 1 h
Activity [14]: 99.5%
AUC(0-inf) [53]: 2.98 µM·h
Vd [54]: 40.5 L/kg
AUC(0-inf) [55]: 28.3 µM·h
Survival [18]: 6 days
hepatic extraction ratio [40]: 0.17
hepatic extraction ratio [42]: 0.43
Activity [43]: 98%
hepatic extraction ratio [44]: 0.54
IC50 [34]: 2.3 µM
Survival [47]: 13 days
IC50 [23]: 0.03 µM
Cmax [56]: 749 nM
IC50 [24]: 0.024 µM
